Data taken from ChEMBL document CHEMBL1944523, “Benzimidazolones: a new class of selective peroxisome proliferator-activated receptor γ (PPARγ) modulators” (J Med Chem, 2011).

What was measured:
[1] = target: T1, Peroxisome proliferator-activated receptor gamma (Homo sapiens, UniProt P37231); experiment: Binding affinity to human PPARgamma by scintillation proximity assay
T1 sequence (P37231 whole entry): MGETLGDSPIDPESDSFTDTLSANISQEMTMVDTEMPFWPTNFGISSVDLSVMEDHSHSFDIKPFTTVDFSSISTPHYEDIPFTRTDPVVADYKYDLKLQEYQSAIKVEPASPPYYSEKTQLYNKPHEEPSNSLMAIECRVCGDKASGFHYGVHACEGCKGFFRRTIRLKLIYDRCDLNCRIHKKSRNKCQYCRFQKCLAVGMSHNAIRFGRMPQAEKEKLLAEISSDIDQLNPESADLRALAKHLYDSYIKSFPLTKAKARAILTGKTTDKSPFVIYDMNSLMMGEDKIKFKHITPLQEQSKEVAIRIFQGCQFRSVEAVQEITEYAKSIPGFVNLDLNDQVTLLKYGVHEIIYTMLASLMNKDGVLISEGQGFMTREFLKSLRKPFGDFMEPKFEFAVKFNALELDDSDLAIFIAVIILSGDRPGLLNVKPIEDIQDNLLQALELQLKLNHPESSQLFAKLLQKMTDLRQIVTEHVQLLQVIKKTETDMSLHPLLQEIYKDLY
Outline: (§1)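 Scintillation proximity binding assay on PPAR receptors giving IC50; mean of three determinations.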

[2] = target: T2, Peroxisome proliferator-activated receptor alpha (Homo sapiens, UniProt Q07869); experiment: Binding affinity to human PPARalpha expressed in COS-1 by scintillation proximity assay; outline: as §1
T2 sequence (Q07869 whole entry): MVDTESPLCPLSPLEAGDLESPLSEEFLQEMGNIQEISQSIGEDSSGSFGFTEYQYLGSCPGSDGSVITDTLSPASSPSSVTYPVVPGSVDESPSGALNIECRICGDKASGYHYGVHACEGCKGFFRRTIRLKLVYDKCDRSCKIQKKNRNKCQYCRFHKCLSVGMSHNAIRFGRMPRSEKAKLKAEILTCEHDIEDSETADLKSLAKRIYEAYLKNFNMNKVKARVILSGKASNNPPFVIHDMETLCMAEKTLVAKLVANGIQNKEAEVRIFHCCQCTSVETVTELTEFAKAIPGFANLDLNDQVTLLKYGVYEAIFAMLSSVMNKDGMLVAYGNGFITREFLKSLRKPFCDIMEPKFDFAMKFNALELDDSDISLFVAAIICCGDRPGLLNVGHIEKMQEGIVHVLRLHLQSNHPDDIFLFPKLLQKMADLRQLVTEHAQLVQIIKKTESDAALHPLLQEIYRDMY

[3] = target: T3, Peroxisome proliferator-activated receptor delta (Homo sapiens, UniProt Q03181); experiment: Binding affinity to PPARdelta by scintillation proximity assay; outline: as §1
T3 sequence (Q03181 whole entry): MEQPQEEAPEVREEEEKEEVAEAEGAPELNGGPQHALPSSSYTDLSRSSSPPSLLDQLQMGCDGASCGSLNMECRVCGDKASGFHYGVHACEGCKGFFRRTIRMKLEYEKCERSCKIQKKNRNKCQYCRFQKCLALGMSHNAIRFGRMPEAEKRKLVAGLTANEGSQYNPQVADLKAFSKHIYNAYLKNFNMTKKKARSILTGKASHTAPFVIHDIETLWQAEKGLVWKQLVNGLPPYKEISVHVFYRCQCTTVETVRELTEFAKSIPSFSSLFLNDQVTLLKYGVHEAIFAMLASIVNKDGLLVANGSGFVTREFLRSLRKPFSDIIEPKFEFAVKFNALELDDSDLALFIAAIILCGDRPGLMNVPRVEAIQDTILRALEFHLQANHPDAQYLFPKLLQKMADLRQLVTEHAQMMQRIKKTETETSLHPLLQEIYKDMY

[4] = target: T1, Peroxisome proliferator-activated receptor gamma; experiment: Agonist activity at human PPARgamma expressed in COS-1 cells co-expressing with Gal4 by transactivation assay; type: functional, cell-based
Outline: (§2)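 GAL4-PPAR chimeric receptor transactivation in transiently co-transfected COS-1 cells with a GAL4-responsive reporter; potency as EC50 and maximum activation expressed relative to rosiglitazone; triplicate, mean reported.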

[5] = target: T4, Peroxisome proliferator-activated receptor gamma (Homo sapiens) (UniProt P37231); experiment: Agonist activity at human PPARgamma expressed in COS-1 cells co-expressing with Gal4 by transactivation assay relative to rosiglitazone; type: functional, cell-based; outline: as §2
T4 sequence (whole entry): T1 sequence (P37231 whole entry)

Rattus norvegicus [6] = experiment: Dose normalized AUC in rat at 2 mg/kg, po by LC-MS/MS analysis; type: ADME, organism-based; parameters: dose 2 mg/kg, route oral; details: in vivo
Outline: (§3)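 Rat pharmacokinetics: 2 mpk oral in 5% methylcellulose, 0.5 mpk iv in ethanol/PEG400/water (1/4/5). Blood sampled at set intervals; plasma acidified with 0.5 M formate buffer pH 3.0, acetonitrile-precipitated, quantified by LC−MS−MS against spiked control-plasma calibration curves.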

Rattus norvegicus [7] = experiment: Plasma clearance in rat at 0.5 mg/kg, iv and 2 mg/kg, po by LC-MS/MS analysis; type: ADME, organism-based; details: in vivo; outline: as §3
[8] = Half life in rat at 0.5 mg/kg, iv and 2 mg/kg, po by LC-MS/MS analysis; type: ADME, organism-based; details: in vivo; outline: as §3
[9] = Oral bioavailability in rat at 2 mg/kg by LC-MS/MS analysis; type: ADME, organism-based; details: in vivo; outline: as §3
[10] = target: T1, Peroxisome proliferator-activated receptor gamma; experiment: Partial agonist activity at human PPARgamma LBD assessed as activation of CBP1-453 by HTRF assay; type: functional
[11] = target: T1, Peroxisome proliferator-activated receptor gamma; experiment: Partial agonist activity at human PPARgamma LBD assessed as activation of PGC1 by HTRF assay; type: functional
[12] = target: T1, Peroxisome proliferator-activated receptor gamma; experiment: Partial agonist activity at human PPARgamma LBD assessed as activation of Src-1 by HTRF assay; type: functional
[13] = target: T1, Peroxisome proliferator-activated receptor gamma; experiment: Partial agonist activity at human PPARgamma LBD assessed as activation of PBP by HTRF assay; type: functional
Mus musculus = experiment: Antidiabetic activity in db/db C57BLKS/J-m +/+ Leprdb mouse assessed as reduction of glucose level at 30 mg/kg, po qd for 10 days measured on 11 relative to control; type: functional; parameters: scale not given: the % may be the effect or the level left
Outline: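 Male db/db (C57BLKS/J-m +/+Leprdb) mice, 12−13 weeks old, seven per group, chow and water freely available; once-daily oral gavage in 0.25% methylcellulose vehicle for 11 days. Tail blood drawn just before next dose on days 0, 4, 7 and 11 for plasma glucose. Value is percent correction versus vehicle control; mean of n = 7; rosiglitazone 10 mpk positive control.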

| SMILES | IC50 [1] [nM] | IC50 [2] [nM] | IC50 [3] [nM] | EC50 [4] [nM] | Emax [5] [%] | further results |
| --- | --- | --- | --- | --- | --- | --- |
| COc1ccc2c(-n3c(=O)n(Cc4ccccc4[C@@]4(C)OC(=O)NC4=O)c4cc(C(F)(F)F)ccc43)noc2c1 | 6630 | > 50000 | > 50000 | – | – | – |
| COc1ccc2c(-n3c(=O)n(Cc4cc(O[C@H](C)C(=O)O)ccc4Cl)c4ccccc43)noc2c1 | 13.7 | > 50000 | > 50000 | 51.1 | 50 | AUC/dose (Rattus norvegicus [6]): 5 µM·kg·h/mg; clearance (Rattus norvegicus [7]): 7.3 mL/min/kg; half-life [8]: 6.9 h; bioavailability [9]: 97%; EC50 [10]: 11 nM; EC50 [11]: 8 nM; EC50 [12]: > 50000 nM; EC50 [13]: 11 nM; Activity (Mus musculus): 30% |
| COc1ccc2c(-n3c(=O)n(Cc4ccc(Cl)c(O[C@H](C)C(=O)O)c4)c4cc(C(F)(F)F)ccc43)noc2c1 | 4.1 | > 50000 | > 50000 | 103 | 28 | – |
| Cc1cccc2c(-n3c(=O)n(Cc4ccc(Cl)c(O[C@H](C)C(=O)O)c4)c4cc(C(F)(F)F)ccc43)noc12 | 9.2 | > 50000 | > 50000 | 4.1 | 25 | – |
| C[C@@H](Oc1cc(Cn2c(=O)n(-c3nc4ccc(Cl)cc4s3)c3ccc(C(F)(F)F)cc32)ccc1Cl)C(=O)O | 1370 | > 50000 | > 50000 | – | – | – |
| COc1ccc2c(-n3c(=O)n(Cc4ccc(Cl)c(O[C@H](C)C(=O)O)c4)c4ccc(C(F)(F)F)cc43)noc2c1 | 2.3 | > 50000 | > 50000 | 83 | 43 | – |
| C[C@@H](Oc1cc(Cn2c(=O)n(Cc3ccc(Cl)cc3)c3ccc(C(F)(F)F)cc32)ccc1Cl)C(=O)O | 4800 | > 50000 | > 50000 | 3000 | 17 | – |
| COc1ccc2c(-n3c(=O)n(Cc4ccc(Cl)c(O[C@H](C)C(=O)O)c4)c4cc(OC(F)(F)F)ccc43)noc2c1 | 3.2 | > 50000 | > 50000 | 11.4 | 39 | – |
| C[C@@H](Oc1cc(Cn2c(=O)n(-c3noc4cc(Cl)ccc34)c3ccc(C(F)(F)F)cc32)ccc1Cl)C(=O)O | 68 | > 50000 | > 50000 | 200 | 32 | EC50 [10]: > 50000 nM; EC50 [11]: 3240 nM; EC50 [12]: > 50000 nM; EC50 [13]: > 50000 nM |
| C[C@@H](Oc1cc(Cn2c(=O)n(-c3noc4ccc(Cl)cc34)c3ccc(C(F)(F)F)cc32)ccc1Cl)C(=O)O | 35.4 | > 50000 | > 50000 | 120 | 36 | – |
| COc1ccc2c(-n3c(=O)n(-c4cccc([C@@]5(C)OC(=O)NC5=O)c4)c4cc(C(F)(F)F)ccc43)noc2c1 | 6930 | > 50000 | > 50000 | – | – | – |
| COc1ccc2c(-n3c(=O)n(Cc4cccc(O[C@H](C)C(=O)O)c4)c4cc(C(F)(F)F)ccc43)noc2c1 | 924 | > 50000 | > 50000 | – | – | – |
| COc1ccc2c(-n3c(=O)n(Cc4ccc(Cl)c(O[C@@H](C)C(=O)O)c4)c4cc(C(F)(F)F)ccc43)noc2c1 | 66 | > 50000 | > 50000 | 3000 | 4 | – |
| Cc1ccc2onc(-n3c(=O)n(Cc4ccc(Cl)c(O[C@H](C)C(=O)O)c4)c4cc(C(F)(F)F)ccc43)c2c1 | 11.2 | > 50000 | > 50000 | 3000 | 53 | – |
| CC[C@@H](Oc1cccc(Cn2c(=O)n(-c3noc4cc(OC)ccc34)c3ccc(C(F)(F)F)cc32)c1)C(=O)O | 3660 | > 50000 | > 50000 | – | – | – |
| COc1ccc2c(-n3c(=O)n(Cc4cccc([C@@]5(C)OC(O)=NC5=O)c4)c4cc(C(F)(F)F)ccc43)noc2c1 | 93 | > 50000 | > 50000 | 237 | – | – |
| COc1ccc2c(-n3c(=O)n(Cc4cccc([C@@]5(C)OC(=O)NC5=O)c4)c4cc(C(F)(F)F)ccc43)noc2c1 | – | – | – | – | 45 | – |
| COc1ccc2c(-n3c(=O)n(Cc4ccc(Cl)c(O[C@H](C)C(=O)O)c4)c4ccc(OC(F)(F)F)cc43)noc2c1 | 4.1 | > 50000 | > 50000 | 13.2 | 31 | – |
| Cc1c(C(=O)c2ccc(Cl)cc2)c2ccc(OC(F)(F)F)cc2n1Cc1cccc(O[C@@H](C(=O)O)C(C)C)c1 | – | – | – | – | – | EC50 [10]: 7 nM; EC50 [11]: 5 nM; EC50 [12]: 9 nM; EC50 [13]: 6 nM |
| COc1ccc2c(-n3c(=O)n(Cc4cc(O[C@H](C)C(=O)O)ccc4Cl)c4cc(C(F)(F)F)ccc43)noc2c1 | 9.1 | > 50000 | > 50000 | 102 | 26 | – |
| COc1ccc2c(-n3c(=O)n(Cc4cc([C@@]5(C)OC(=O)NC5=O)ccc4Cl)c4cc(C(F)(F)F)ccc43)noc2c1 | 7.7 | > 50000 | > 50000 | 17 | 28 | – |
| C[C@@H](Oc1cc(Cn2c(=O)n(C(=O)c3ccc(Cl)cc3)c3ccc(C(F)(F)F)cc32)ccc1Cl)C(=O)O | 255 | > 50000 | > 50000 | 489 | 21 | – |
| Cc1ccc2c(-n3c(=O)n(Cc4ccc(Cl)c(O[C@H](C)C(=O)O)c4)c4cc(C(F)(F)F)ccc43)noc2c1 | 14.2 | > 50000 | > 50000 | 77.5 | 37 | – |
| CN(CCOc1ccc(C[C@H](OCC(F)(F)F)C(=O)O)cc1)c1nc2ccccc2o1 | – | – | – | – | – | EC50 [10]: 1 nM; EC50 [11]: 1 nM; EC50 [12]: 2 nM; EC50 [13]: 1 nM |
| C[C@@H](Oc1cc(Cn2c(=O)n(-c3ccc(C(C)(C)C)cc3)c3ccc(C(F)(F)F)cc32)ccc1Cl)C(=O)O | 161 | > 50000 | > 50000 | 135 | 15 | EC50 [10]: 480 nM; EC50 [11]: 460 nM; EC50 [12]: > 50000 nM; EC50 [13]: 440 nM |
| COc1ccc2c(-n3c(=O)n(Cc4ccc([C@@]5(C)OC(=O)NC5=O)cc4)c4cc(C(F)(F)F)ccc43)noc2c1 | 2180 | > 50000 | > 50000 | – | – | – |
| Cc1c(C(=O)c2ccc(Cl)cc2)c2ccc(OC(F)(F)F)cc2n1Cc1cccc(O[C@H](C)C(=O)O)c1 | – | – | – | – | – | EC50 [10]: 6 nM; EC50 [11]: 5 nM; EC50 [12]: > 50000 nM; EC50 [13]: 5 nM |
